Reference: ChEMBL document CHEMBL3421533, “The Discovery of Orally Bioavailable Tyrosine Threonine Kinase (TTK) Inhibitors: 3-(4-(heterocyclyl)phenyl)-1H-indazole-5-carboxamides as Anticancer Agents” (J Med Chem, 2015)

Molecular target: Aurora kinase B/Inner centromere protein (Homo sapiens, UniProt Q96GD4)
Assay: Inhibition of AURKB/INCENP (unknown origin) preincubated for 15 mins prior to ATP addition by FRET-based homogenous assay
Assay type: protein-complex assay
Conditions: not given
In short: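 The enzyme was AURKB/INCENP in a FRET-based homogeneous assay run to kit specifications, with ATP at 128 μM. […] Each IC50 came from a single determination, reported with its standard fitting error.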

Chain of Aurora kinase B/Inner centromere protein (Q96GD4 whole entry): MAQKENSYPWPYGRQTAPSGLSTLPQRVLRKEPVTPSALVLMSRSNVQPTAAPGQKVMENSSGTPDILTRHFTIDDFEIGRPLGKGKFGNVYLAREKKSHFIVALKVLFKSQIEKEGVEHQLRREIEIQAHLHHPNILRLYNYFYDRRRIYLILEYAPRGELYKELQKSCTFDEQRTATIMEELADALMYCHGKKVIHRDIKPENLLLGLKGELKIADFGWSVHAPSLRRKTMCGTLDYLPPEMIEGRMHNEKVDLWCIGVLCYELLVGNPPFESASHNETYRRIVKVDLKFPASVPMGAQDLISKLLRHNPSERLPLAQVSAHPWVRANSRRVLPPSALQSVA
Chain of Aurora kinase B/Inner centromere protein (Q9NQS7 whole entry, further chain): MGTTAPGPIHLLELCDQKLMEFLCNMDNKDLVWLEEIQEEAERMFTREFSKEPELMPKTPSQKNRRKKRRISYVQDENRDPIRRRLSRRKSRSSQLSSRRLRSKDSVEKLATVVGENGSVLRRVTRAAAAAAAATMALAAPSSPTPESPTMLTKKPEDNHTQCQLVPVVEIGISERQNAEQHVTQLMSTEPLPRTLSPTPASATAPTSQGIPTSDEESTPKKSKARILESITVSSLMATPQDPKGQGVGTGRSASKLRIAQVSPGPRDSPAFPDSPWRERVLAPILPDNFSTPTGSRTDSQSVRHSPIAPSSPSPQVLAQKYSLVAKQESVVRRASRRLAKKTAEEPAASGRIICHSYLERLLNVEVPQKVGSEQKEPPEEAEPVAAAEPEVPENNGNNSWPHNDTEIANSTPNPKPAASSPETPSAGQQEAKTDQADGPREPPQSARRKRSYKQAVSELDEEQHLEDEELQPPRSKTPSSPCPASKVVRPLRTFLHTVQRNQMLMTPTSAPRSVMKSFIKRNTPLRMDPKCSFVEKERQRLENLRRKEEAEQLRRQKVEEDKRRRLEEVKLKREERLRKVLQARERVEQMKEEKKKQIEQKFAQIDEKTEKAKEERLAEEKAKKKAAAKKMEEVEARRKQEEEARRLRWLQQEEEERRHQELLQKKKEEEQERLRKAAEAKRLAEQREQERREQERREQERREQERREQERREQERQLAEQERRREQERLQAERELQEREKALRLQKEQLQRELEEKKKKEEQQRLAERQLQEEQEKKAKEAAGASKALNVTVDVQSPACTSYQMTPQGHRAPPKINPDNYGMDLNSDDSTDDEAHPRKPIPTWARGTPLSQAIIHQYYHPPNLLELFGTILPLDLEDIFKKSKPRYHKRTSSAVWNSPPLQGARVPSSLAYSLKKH

| Structure (SMILES) | IC50 [nM] |
| --- | --- |
| O=C(N[C@@H](c1ccccn1)C1CCCC1)c1ccc2[nH]nc(-c3ccc(N4[C@H]5COC[C@H]4CC(O)C5)cc3)c2c1 (stereo partly drawn) | 740 |
| CC(C)C[C@H](NC(=O)c1ccc2[nH]nc(-c3ccc(N4[C@H]5COC[C@H]4CC(O)C5)cc3)c2c1)c1ccccn1 (mixture of isomers) | 230 |
| CN1CCC(Oc2ccc(-c3n[nH]c4ccc(C(=O)NC(c5ccccc5)C5CC5)cc34)cc2)CC1 (racemic) | 57 |
| CN1CCC(Oc2ccc(-c3n[nH]c4ccc(NC(=O)C(c5ccccn5)C5CCCC5)cc34)cc2)CC1 (racemic) | 71 |
| CN1CCC(Oc2ccc(-c3n[nH]c4ccc(C(=O)NC(c5ccccn5)C5CCCC5)cc34)cc2)CC1 (racemic) | 180 |
| O=CN1CCC(Oc2ccc(-c3n[nH]c4ccc(C(=O)NC(c5ccccn5)C5CC5)cc34)cc2)CC1 (racemic) | 95 |
| CN1[C@@H]2CC[C@H]1C[C@@H](Oc1ccc(-c3n[nH]c4ccc(C(=O)NC(c5ccccc5)C5CC5)cc34)cc1)C2 (mixture of isomers) | 93 |
| O=C(N[C@H](c1ccccn1)C1CC1)c1ccc2[nH]nc(-c3ccc(N4[C@H]5CC[C@H]4CC(O)C5)cc3)c2c1 (stereo in doubt; 74) | 530 |

Molecular target: T1, Dual specificity protein kinase TTK (Homo sapiens, UniProt P33981)
T1 sequence (P33981 whole entry): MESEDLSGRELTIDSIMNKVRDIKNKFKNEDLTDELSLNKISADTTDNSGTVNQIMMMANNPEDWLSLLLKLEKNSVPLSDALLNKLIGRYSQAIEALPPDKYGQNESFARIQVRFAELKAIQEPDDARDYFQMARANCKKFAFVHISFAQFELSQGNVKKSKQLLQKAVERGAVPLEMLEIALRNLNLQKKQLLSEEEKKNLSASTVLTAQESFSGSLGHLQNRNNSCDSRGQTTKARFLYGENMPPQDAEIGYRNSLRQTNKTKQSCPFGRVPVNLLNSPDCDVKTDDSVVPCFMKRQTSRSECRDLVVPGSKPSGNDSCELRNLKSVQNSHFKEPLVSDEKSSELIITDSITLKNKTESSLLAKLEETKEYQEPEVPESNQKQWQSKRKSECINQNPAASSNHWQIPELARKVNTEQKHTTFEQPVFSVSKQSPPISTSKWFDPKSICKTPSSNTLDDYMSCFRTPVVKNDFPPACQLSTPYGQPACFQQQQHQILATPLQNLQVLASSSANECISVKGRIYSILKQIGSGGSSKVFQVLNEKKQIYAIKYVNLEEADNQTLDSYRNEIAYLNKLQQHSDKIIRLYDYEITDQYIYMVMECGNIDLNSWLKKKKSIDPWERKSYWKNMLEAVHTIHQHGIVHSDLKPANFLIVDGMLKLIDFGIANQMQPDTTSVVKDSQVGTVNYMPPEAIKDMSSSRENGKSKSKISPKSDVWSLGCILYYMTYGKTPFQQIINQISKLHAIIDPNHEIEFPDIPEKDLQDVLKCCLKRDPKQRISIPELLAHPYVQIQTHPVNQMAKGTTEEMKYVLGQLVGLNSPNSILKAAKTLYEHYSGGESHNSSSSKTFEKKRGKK
Assay: Inhibition of amino terminal GST-fused full length human TTK using His6-SUMO-TTK-N as substrate preincubated for 15 mins prior to ATP addition by indirect ELISA detection system
Conditions: not given

| Structure (SMILES) | IC50 [nM] |
| --- | --- |
| O=C(N[C@@H](c1ccccn1)C1CCCC1)c1ccc2[nH]nc(-c3ccc(N4[C@H]5COC[C@H]4CC(O)C5)cc3)c2c1 (stereo partly drawn) | 2.2 |
| O=CN1CCC(Oc2ccc(-c3n[nH]c4ccc(C(=O)NC(c5ccccn5)C5CC5)cc34)cc2)CC1 (racemic) | 9.4 |
| CN1[C@@H]2CC[C@H]1C[C@@H](Oc1ccc(-c3n[nH]c4ccc(C(=O)NC(c5ccccc5)C5CC5)cc34)cc1)C2 (mixture of isomers) | 2.8 |
| O=C(N[C@H](c1ccccn1)C1CC1)c1ccc2[nH]nc(-c3ccc(N4[C@H]5CC[C@H]4CC(O)C5)cc3)c2c1 (stereo in doubt; 74) | 1.2 |

Test system: not listed separately
Assay: AUCinfinity in athymic CD1 nude mouse at 10 mg/kg, po by LC-MS/MS analysis
Assay type: ADME, organism-based, Plasma
Parameters: time infinity, dose 10 mg/kg, route oral
Conditions: athymic CD1 nude, plasma

| Structure (SMILES) | AUC(0-inf) [ng·h/mL] |
| --- | --- |
| O=C(N[C@H](c1ccccn1)C1CC1)c1ccc2[nH]nc(-c3ccc(N4[C@H]5CC[C@H]4CC(O)C5)cc3)c2c1 (stereo in doubt; 74) | 1600 |

Molecular target: Cytochrome P450 3A4 (Homo sapiens, UniProt P08684)
Sequence (P08684 whole entry): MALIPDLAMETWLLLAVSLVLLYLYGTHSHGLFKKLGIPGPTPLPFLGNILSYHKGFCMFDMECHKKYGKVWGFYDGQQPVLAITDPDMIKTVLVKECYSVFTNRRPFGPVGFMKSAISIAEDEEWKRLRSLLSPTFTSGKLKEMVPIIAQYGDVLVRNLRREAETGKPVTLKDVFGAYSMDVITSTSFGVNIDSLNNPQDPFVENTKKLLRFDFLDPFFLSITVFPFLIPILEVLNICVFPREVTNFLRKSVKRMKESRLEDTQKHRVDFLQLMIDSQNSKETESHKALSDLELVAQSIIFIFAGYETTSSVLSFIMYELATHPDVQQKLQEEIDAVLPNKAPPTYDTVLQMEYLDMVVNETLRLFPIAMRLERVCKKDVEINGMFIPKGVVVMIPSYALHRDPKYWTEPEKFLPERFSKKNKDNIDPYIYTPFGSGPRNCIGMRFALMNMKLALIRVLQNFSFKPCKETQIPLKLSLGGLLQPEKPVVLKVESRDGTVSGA
Assay: Inhibition of human CYP3A4 using BFC as substrate preincubated for 10 mins followed by enzyme/substrate addition measured after 30 mins by fluorescence assay
Assay type: ADME
Conditions: not given

| Structure (SMILES) | IC50 [nM] |
| --- | --- |
| O=C(N[C@@H](c1ccccn1)C1CCCC1)c1ccc2[nH]nc(-c3ccc(N4[C@H]5COC[C@H]4CC(O)C5)cc3)c2c1 (stereo partly drawn) | 330 |
| O=CN1CCC(Oc2ccc(-c3n[nH]c4ccc(C(=O)NC(c5ccccn5)C5CC5)cc34)cc2)CC1 (racemic) | 1500 |
| CN1[C@@H]2CC[C@H]1C[C@@H](Oc1ccc(-c3n[nH]c4ccc(C(=O)NC(c5ccccc5)C5CC5)cc34)cc1)C2 (mixture of isomers) | 2400 |
| O=C(N[C@H](c1ccccn1)C1CC1)c1ccc2[nH]nc(-c3ccc(N4[C@H]5CC[C@H]4CC(O)C5)cc3)c2c1 (stereo in doubt; 74) | 2100 |

Test system: MDA-MB-468
Assay: Cytotoxicity against human MDA-MB-468 cells after 5 days by sulforhodamine B assay
Assay type: functional
Conditions: not given
In short: (§1)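 Cancer lines were seeded at 800–6000 cells per well according to growth rate, 24 h before compound overlay. After culture, cells were fixed in situ and stained with sulforhodamine B. GI50 values were derived by curve fitting.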

| Structure (SMILES) | GI50 [nM] |
| --- | --- |
| O=C(N[C@H](c1ccccn1)C1CC1)c1ccc2[nH]nc(-c3ccc(N4[C@H]5CC[C@H]4CC(O)C5)cc3)c2c1 (stereo in doubt; 74) | 16 |

Same assay, conditions: Homo sapiens, MDA-MB-468, 120 h

| Structure (SMILES) | GI50 [nM] |
| --- | --- |
| O=C(N[C@@H](c1ccccn1)C1CCCC1)c1ccc2[nH]nc(-c3ccc(N4[C@H]5COC[C@H]4CC(O)C5)cc3)c2c1 (stereo partly drawn) | 140 |
| O=CN1CCC(Oc2ccc(-c3n[nH]c4ccc(C(=O)NC(c5ccccn5)C5CC5)cc34)cc2)CC1 (racemic) | 260 |
| CN1[C@@H]2CC[C@H]1C[C@@H](Oc1ccc(-c3n[nH]c4ccc(C(=O)NC(c5ccccc5)C5CC5)cc34)cc1)C2 (mixture of isomers) | 130 |

Test system: not listed separately
Assay: Cytotoxicity against human HCT116 cells after 5 days by sulforhodamine B assay
Assay type: functional, HCT-116
Conditions: Homo sapiens, HCT-116, 120 h
In short: as §1

| Structure (SMILES) | GI50 [nM] |
| --- | --- |
| O=C(N[C@@H](c1ccccn1)C1CCCC1)c1ccc2[nH]nc(-c3ccc(N4[C@H]5COC[C@H]4CC(O)C5)cc3)c2c1 (stereo partly drawn) | 15 |
| O=CN1CCC(Oc2ccc(-c3n[nH]c4ccc(C(=O)NC(c5ccccn5)C5CC5)cc34)cc2)CC1 (racemic) | 35 |
| CN1[C@@H]2CC[C@H]1C[C@@H](Oc1ccc(-c3n[nH]c4ccc(C(=O)NC(c5ccccc5)C5CC5)cc34)cc1)C2 (mixture of isomers) | 30 |
| O=C(N[C@H](c1ccccn1)C1CC1)c1ccc2[nH]nc(-c3ccc(N4[C@H]5CC[C@H]4CC(O)C5)cc3)c2c1 (stereo in doubt; 74) | 18 |

Test system: not listed separately
Assay: Half life in rat liver microsomes at 1 uM by LC-MS analysis
Assay type: ADME
Conditions: liver microsomes

| Structure (SMILES) | half-life at 1 µM [min] |
| --- | --- |
| O=C(N[C@@H](c1ccccn1)C1CCCC1)c1ccc2[nH]nc(-c3ccc(N4[C@H]5COC[C@H]4CC(O)C5)cc3)c2c1 (stereo partly drawn) | 33 |
| O=C(N[C@H](c1ccccn1)C1CC1)c1ccc2[nH]nc(-c3ccc(N4[C@H]5CC[C@H]4CC(O)C5)cc3)c2c1 (stereo in doubt; 74) | > 60 |

Test system: not listed separately
Assay: Cmax in athymic CD1 nude mouse at 10 mg/kg, po by LC-MS/MS analysis
Assay type: ADME, organism-based
Parameters: dose 10 mg/kg, route oral
Conditions: athymic CD1 nude, in vivo

| Structure (SMILES) | Cmax [ng/mL] |
| --- | --- |
| O=C(N[C@H](c1ccccn1)C1CC1)c1ccc2[nH]nc(-c3ccc(N4[C@H]5CC[C@H]4CC(O)C5)cc3)c2c1 (stereo in doubt; 74) | 1600 |

Test system: not listed separately
Assay: Cytotoxicity against human OVCAR3 cells after 5 days by sulforhodamine B assay
Assay type: functional, OVCAR-3
Conditions: not given

| Structure (SMILES) | GI50 [nM] |
| --- | --- |
| O=C(N[C@H](c1ccccn1)C1CC1)c1ccc2[nH]nc(-c3ccc(N4[C@H]5CC[C@H]4CC(O)C5)cc3)c2c1 (stereo in doubt; 74) | 20 |

Same assay, conditions: Homo sapiens, OVCAR-3, 120 h

| Structure (SMILES) | GI50 [nM] |
| --- | --- |
| O=C(N[C@@H](c1ccccn1)C1CCCC1)c1ccc2[nH]nc(-c3ccc(N4[C@H]5COC[C@H]4CC(O)C5)cc3)c2c1 (stereo partly drawn) | 160 |

Species on record: Homo sapiens
Assay: Selectivity ratio of IC50 for AURKB/INCENP (unknown origin) to IC50 for amino terminal GST-fused full length human TTK
Conditions: not given

| Structure (SMILES) | Ratio IC50 |
| --- | --- |
| O=C(N[C@@H](c1ccccn1)C1CCCC1)c1ccc2[nH]nc(-c3ccc(N4[C@H]5COC[C@H]4CC(O)C5)cc3)c2c1 (stereo partly drawn) | > 100 |

Test system: not listed separately
Assay: Half life in mouse liver microsomes at 1 uM by LC-MS analysis
Assay type: ADME
Conditions: liver microsomes

| Structure (SMILES) | half-life at 1 µM [min] |
| --- | --- |
| O=C(N[C@@H](c1ccccn1)C1CCCC1)c1ccc2[nH]nc(-c3ccc(N4[C@H]5COC[C@H]4CC(O)C5)cc3)c2c1 (stereo partly drawn) | 60 |
| O=C(N[C@H](c1ccccn1)C1CC1)c1ccc2[nH]nc(-c3ccc(N4[C@H]5CC[C@H]4CC(O)C5)cc3)c2c1 (stereo in doubt; 74) | > 60 |
